Experimental data taken from ChEMBL document CHEMBL2057155, “Synthesis of betulinic acid derivatives as entry inhibitors against HIV-1 and bevirimat-resistant HIV-1 variants” (Bioorg Med Chem Lett, 2012).

Columns and labels:
Liver microsomes [1] = experiment: Half life in human liver microsomes at 1 uM
Liver microsomes [2] = conditions: human, 1 µM
[3] = Cytotoxicity against human TZM-bl assessed as cell viability at 4 uM after 2 days; type: cell-based; conditions: 48 h
Procedure, shortened: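 Toxicity to TZM-bl cells was checked within the single-cycle infection assay at 4 μM.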

[4] = tested on: Human immunodeficiency virus 1; experiment: Antiviral activity against bevirimat-resistant HIV1 NL4-3 harboring QVT motif of Gag SP1 V370A mutant infected in human MT4 cells assessed as reduction of viral p24 level cells […] relative to wild type HIV1 NL4-3 after 4 days by ELISA; type: functional, organism-based; conditions: Human immunodeficiency virus 1, NL4-3, MT4, 96 h
[5] = tested on: Human immunodeficiency virus 1; experiment: Antiviral activity against HIV1 NL4-3 harboring QVT motif of Gag SP1 V370A mutant infected in human TZM-bl cells by fluorescence assay relative to wild type HIV1 NL4-3; type: functional
Procedure, shortened: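 Single-round infection of TZM-bl cells with HIV-1 NL4-3 or the NL4-3 V370A mutant. Tat-driven luciferase expression after viral entry was the read-out. Inhibition was taken as the reduction in luciferase signal relative to infected controls without compound, expressed as relative fluorescence units.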

[6] = Cytotoxicity against human MT4 assessed as cell viability after 2 days; type: cell-based; conditions: MT4 cells, read-out: TD50
[7] = tested on: Human immunodeficiency virus 1; experiment: Antiviral activity against wild type HIV1 NL4-3 infected in human MT4 cells assessed as reduction of viral p24 level cells […] relative to wild type HIV1 NL4-3 after 4 days by ELISA; type: functional, organism-based; conditions: Human immunodeficiency virus 1, NL4-3, MT4, 96 h
[8] = tested on: Human immunodeficiency virus 1; experiment: Antiviral activity against HIV1 NL4-3 infected in human TZM-bl cells assessed as reduction in luciferase gene expression by luminescence assay; type: functional, organism-based; conditions: Human immunodeficiency virus 1, NL4-3, TZM-bl
Procedure, shortened: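 Single-cycle HIV-1 NL4-3 infection of TZM-bl cells; HIV-1 tat-driven luciferase expression after viral entry read as the measure of inhibition. […] control is NL4-3 infection without compound. Values are the mean of two or more independent experiments with standard deviation.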

[9] = tested on: Human immunodeficiency virus 1; experiment: Ratio of EC50 for bevirimat-resistant HIV1 NL4-3 harboring QVT motif of Gag SP1 V370A mutant to EC50 for wild type HIV1 NL4-3; type: functional
Procedure, shortened: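 Multi-cycle viral replication assay in MT4 cells infected with wild-type HIV-1 NL4-3 or the V370A Gag variant. EC50 was determined against each virus, and the fold ratio was taken as mutant EC50 over wild-type EC50.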

[10] = tested on: Human immunodeficiency virus 1; experiment: Antiviral activity against bevirimat-resistant HIV1 NL4-3 harboring QVT motif of Gag SP1 deltaV370 mutant infected in human MT4 cells assessed as reduction of viral p24 level cells […] relative to wild type HIV1 NL4-3 after 4 days by ELISA; type: functional, organism-based; conditions: Human immunodeficiency virus 1, NL4-3, MT4, 96 h
Procedure, shortened: (§1)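 Multi-cycle viral replication assay in MT4 cells, run in parallel against wild-type NL4-3 and NL4-3 variants carrying V370A, ΔV370 or ΔT371 in Gag.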

[11] = tested on: Human immunodeficiency virus 1; experiment: Antiviral activity against bevirimat-resistant HIV1 NL4-3 harboring QVT motif of Gag SP1 deltaT371 mutant infected in human MT4 cells assessed as reduction of viral p24 level cells […] relative to wild type HIV1 NL4-3 after 4 days by ELISA; type: functional, organism-based; conditions: Human immunodeficiency virus 1, NL4-3, MT4, 96 h; procedure, shortened: as §1

Structure (SMILES) | t1/2 (Liver microsomes [1]) [min] | CLH (Liver microsomes [2]) [mL/min/mg] | Activity [3] | EC50 [4] [nM] | fold change (FC) [5] | CC50 at 48 h [6] [µM] | EC50 [7] [nM] | EC50 [8] [nM] | Ratio EC50 [9] | EC50 [10] [nM] | EC50 [11] [nM]
C=C(C)[C@@H]1CC[C@]2(C(=O)NCCCCCCCCC(=O)N[C@@H](CCC(N)=O)C(=O)OC)CC[C@]3(C)[C@H](CC[C@@H]4[C@@]5(C)CC[C@H](O)C(C)(C)[C@@H]5CC[C@]43C)[C@@H]12 | 30.13 | 0.23 | Non-toxic | 20 | 2 | 4.8 | 1720 | 90 | 5 | – | –
C=C(C)[C@@H]1CC[C@]2(C(=O)NCCCCCCCCC(=O)N[C@@H](CCC(N)=O)C(=O)OCc3ccccc3)CC[C@]3(C)[C@H](CC[C@@H]4[C@@]5(C)CC[C@H](O)C(C)(C)[C@@H]5CC[C@]43C)[C@@H]12 | 41.01 | 0.169 | Non-toxic | 50 | 2 | 15 | 190 | 120 | 5 | 23 | 26
COC(=O)[C@H](CCC(N)=O)NC(=O)CCCCCCCCNC(=O)[C@]12CC[C@@H](C(C)C)[C@@H]1[C@H]1CC[C@@H]3[C@@]4(C)CC[C@H](O)C(C)(C)[C@@H]4CC[C@@]3(C)[C@]1(C)CC2 | 31.64 | 0.219 | Non-toxic | 20 | – | 4.6 | 580 | 50 | 5 | – | –
CC(C)[C@@H]1CC[C@]2(C(=O)NCCCCCCCCC(=O)N[C@@H](CCC(N)=O)C(=O)O)CC[C@]3(C)[C@H](CC[C@@H]4[C@@]5(C)CC[C@H](O)C(C)(C)[C@@H]5CC[C@]43C)[C@@H]12 | 24.75 | 0.28 | Non-toxic | 240 | – | 18.6 | 830 | 40 | 5 | – | –
C=C(C)[C@@H]1CC[C@]2(C(=O)NCCCCCCCNC(=O)[C@H](CCC(N)=O)NC(=O)OC(C)(C)C)CC[C@]3(C)[C@H](CC[C@@H]4[C@@]5(C)CC[C@H](O)C(C)(C)[C@@H]5CC[C@]43C)[C@@H]12 | 18.93 | 0.366 | Non-toxic | 90 | – | 7.4 | 360 | 40 | 5 | – | –
C=C(C)[C@@H]1CC[C@]2(C(=O)NCCCCCCCNC(C)=O)CC[C@]3(C)[C@H](CC[C@@H]4[C@@]5(C)CC[C@H](O)C(C)(C)[C@@H]5CC[C@]43C)[C@@H]12 | 25.48 | 0.272 | Non-toxic | 190 | 2 | 12.6 | 120 | 80 | – | 6 | 27
C=C(C)[C@@H]1CC[C@]2(C(=O)O)CC[C@]3(C)[C@H](CC[C@@H]4[C@@]5(C)CC[C@H](OC(=O)CC(C)(C)C(=O)O)C(C)(C)[C@@H]5CC[C@]43C)[C@@H]12 [BEVIRIMAT] | – | – | – | > 4000 | – | > 10 | – | – | – | > 4000 | > 4000
